According to ChEMBL document CHEMBL1152987, “Emergence of the quinolone resistance-mediating gene aac(6')-Ib-cr in extended-spectrum-beta-lactamase-producing Klebsiella isolates collected in Slovenia between 2000 and 2005” (2007):

How the values were obtained:
Format in all cases: functional
[1] = system: Klebsiella; assay: Antimicrobial activity against extended-spectrum-beta-lactamase-producing Klebsiella transconjugant TK3 isolate expressing quinolone resistance-mediating gene aac(6')-Ib-cr by Etest
How it was run: (§1)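 Transconjugants came from broth-free matings of Klebsiella donors with E. coli J53 Azr on brain heart infusion agar. Selection was for 24 h at 37°C on LB agar with sodium azide 150 μg/ml plus ampicillin 100, tetracycline 10, trimethoprim 25 or chloramphenicol 30 μg/ml, then replica plating ± ciprofloxacin 0.01 μg/ml. MICs were read by Etest per the manufacturer's instructions.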

[2] = system: Klebsiella; assay: Antimicrobial activity against extended-spectrum-beta-lactamase-producing Klebsiella transconjugant TK8 isolate expressing quinolone resistance-mediating gene aac(6')-Ib-cr by Etest; how it was run: as §1
[3] = system: Klebsiella; assay: Antimicrobial activity against extended-spectrum-beta-lactamase-producing Klebsiella transconjugant TK6 isolate expressing quinolone resistance-mediating gene aac(6')-Ib-cr by Etest; how it was run: as §1
[4] = system: Klebsiella; assay: Antimicrobial activity against extended-spectrum-beta-lactamase-producing Klebsiella transconjugant TK19 isolate expressing quinolone resistance-mediating gene aac(6')-Ib-cr by Etest; how it was run: as §1
[5] = system: Klebsiella; assay: Antimicrobial activity against extended-spectrum-beta-lactamase-producing Klebsiella transconjugant TK21 isolate expressing quinolone resistance-mediating gene aac(6')-Ib-cr by Etest; how it was run: as §1
[6] = system: Klebsiella; assay: Antimicrobial activity against extended-spectrum-beta-lactamase-producing Klebsiella transconjugant TK2 isolate expressing quinolone resistance-mediating gene aac(6')-Ib-cr by Etest; how it was run: as §1
[7] = system: Klebsiella; assay: Antimicrobial activity against extended-spectrum-beta-lactamase-producing Klebsiella transconjugant TK11 isolate expressing quinolone resistance-mediating gene aac(6')-Ib-cr by Etest; how it was run: as §1
[8] = system: Klebsiella; assay: Antimicrobial activity against extended-spectrum-beta-lactamase-producing Klebsiella transconjugant TK23 isolate expressing quinolone resistance-mediating gene aac(6')-Ib-cr by Etest; how it was run: as §1
[9] = system: Klebsiella; assay: Antimicrobial activity against extended-spectrum-beta-lactamase-producing Klebsiella transconjugant TK9 isolate expressing quinolone resistance-mediating gene aac(6')-Ib-cr by Etest; how it was run: as §1
[10] = system: Klebsiella; assay: Antimicrobial activity against extended-spectrum-beta-lactamase-producing Klebsiella transconjugant TK13 isolate expressing quinolone resistance-mediating gene aac(6')-Ib-cr by Etest; how it was run: as §1
[11] = system: Klebsiella; assay: Antimicrobial activity against extended-spectrum-beta-lactamase-producing Klebsiella transconjugant TK12 isolate expressing quinolone resistance-mediating gene aac(6')-Ib-cr by Etest; how it was run: as §1
[12] = system: Klebsiella; assay: Antimicrobial activity against extended-spectrum-beta-lactamase-producing Klebsiella transconjugant TK17 isolate expressing quinolone resistance-mediating gene aac(6')-Ib-cr by Etest; how it was run: as §1
[13] = system: Klebsiella; assay: Antimicrobial activity against extended-spectrum-beta-lactamase-producing Klebsiella transconjugant TK25 isolate expressing quinolone resistance-mediating gene aac(6')-Ib-cr by Etest; how it was run: as §1
[14] = system: Klebsiella; assay: Antimicrobial activity against extended-spectrum-beta-lactamase-producing Klebsiella transconjugant TK24 isolate expressing quinolone resistance-mediating gene aac(6')-Ib-cr by Etest; how it was run: as §1
[15] = system: Klebsiella; assay: Antimicrobial activity against extended-spectrum-beta-lactamase-producing Klebsiella transconjugant TK4 isolate expressing quinolone resistance-mediating gene aac(6')-Ib-cr by Etest; how it was run: as §1
[16] = system: Klebsiella; assay: Antimicrobial activity against extended-spectrum-beta-lactamase-producing Klebsiella transconjugant TK16 isolate expressing quinolone resistance-mediating gene aac(6')-Ib-cr by Etest; how it was run: as §1
[17] = system: Klebsiella; assay: Antimicrobial activity against extended-spectrum-beta-lactamase-producing Klebsiella transconjugant TK15 isolate expressing quinolone resistance-mediating gene aac(6')-Ib-cr by Etest; how it was run: as §1
[18] = system: Klebsiella; assay: Antimicrobial activity against extended-spectrum-beta-lactamase-producing Klebsiella transconjugant TK14 isolate expressing quinolone resistance-mediating gene aac(6')-Ib-cr by Etest; how it was run: as §1
[19] = system: Klebsiella; assay: Antimicrobial activity against extended-spectrum-beta-lactamase-producing Klebsiella transconjugant TK1 isolate expressing quinolone resistance-mediating gene aac(6')-Ib-cr by Etest; how it was run: as §1
[20] = system: Klebsiella; assay: Antimicrobial activity against extended-spectrum-beta-lactamase-producing Klebsiella transconjugant TK5 isolate expressing quinolone resistance-mediating gene aac(6')-Ib-cr by Etest; how it was run: as §1
[21] = system: Klebsiella; assay: Antimicrobial activity against extended-spectrum-beta-lactamase-producing Klebsiella transconjugant TK20 isolate expressing quinolone resistance-mediating gene aac(6')-Ib-cr by Etest; how it was run: as §1
[22] = system: Klebsiella; assay: Antimicrobial activity against extended-spectrum-beta-lactamase-producing Klebsiella transconjugant TK7 isolate expressing quinolone resistance-mediating gene aac(6')-Ib-cr by Etest; how it was run: as §1
[23] = system: Klebsiella; assay: Antimicrobial activity against extended-spectrum-beta-lactamase-producing Klebsiella transconjugant TK18 isolate expressing quinolone resistance-mediating gene aac(6')-Ib-cr by Etest; how it was run: as §1
[24] = system: Klebsiella; assay: Antimicrobial activity against extended-spectrum-beta-lactamase-producing Klebsiella transconjugant TK10 isolate expressing quinolone resistance-mediating gene aac(6')-Ib-cr by Etest; how it was run: as §1
[25] = system: Klebsiella; assay: Antimicrobial activity against extended-spectrum-beta-lactamase-producing Klebsiella transconjugant TK22 isolate expressing quinolone resistance-mediating gene aac(6')-Ib-cr by Etest; how it was run: as §1

Measured: MIC

O=C(O)c1cn(C2CC2)c2cc(N3CCNCC3)c(F)cc2c1=O [CIPROFLOXACIN]
0.125 µg/mL: [1] | [2] | [3] | [4] | [5] | [6] | [7] | [8] | [9] | [10] | [11] | [12] | [13] | [14] | [15] | [16] | [17] | [18] | [19] | [20] | [21] | [22] | [23] | [24] | [25]
